Shown is part of a subset that was picked to be rich in hits.
T cruzi growth-1 = T. cruzi proliferation inhibition | inhibition, % at 8.34 µM | T. cruzi beta-gal in NIH3T3, GalScreen luminescence, 90 h | hit rate 5.9% among 77,000 | AID 624255;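 active = mean inhibition above about 93%, with at least 55% of replicates each passing it, limit read from the data, passing the limit was not always enough; inconclusive = only one of those two conditions holds; inactive = neither condition holds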
KDM4C inh = KDM4C (human) demethylase inhibition. GST-KDM4C 2-372, H3K9me3 peptide, LANCE TR-FRET. hit rate 0.15% among 96,000. inhibition, % at 12.5 µM. Q9H3R0;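 active = mean replicate inhibition above about 25%, with at least 55% of replicates also reaching it, limit read from the data, passing the limit was not always enough; inconclusive = only one of those two conditions met; inactive = neither condition met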
Target sequence (Q9H3R0 2-372 limits assumed): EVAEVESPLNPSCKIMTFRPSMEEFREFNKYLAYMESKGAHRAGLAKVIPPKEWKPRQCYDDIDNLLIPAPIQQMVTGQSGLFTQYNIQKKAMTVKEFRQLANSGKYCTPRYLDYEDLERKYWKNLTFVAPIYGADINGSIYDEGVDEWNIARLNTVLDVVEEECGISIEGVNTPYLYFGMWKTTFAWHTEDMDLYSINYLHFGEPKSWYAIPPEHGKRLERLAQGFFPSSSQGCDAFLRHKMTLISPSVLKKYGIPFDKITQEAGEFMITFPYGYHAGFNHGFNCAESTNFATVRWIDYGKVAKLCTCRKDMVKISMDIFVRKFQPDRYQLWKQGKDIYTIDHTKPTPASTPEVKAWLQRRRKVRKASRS
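System: N-terminal GST-fused human GASC-1 (KDM4C) fragment, residues 2-372 / Amount: 10 nM GST-KDM4C in enzyme reaction / Also added: H3K9me3 peptide with Fe(II)/2OG / Times: 30 min demethylation and 1 h detection at room temperature / Signal: LANCE TR-FRET / Read-out basis: Fall in 671/618 emission ratio as inhibition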
IDH1 mut inh = blocks human IDH1 R132H reductase activity | diaphorase/resazurin fluorescence, 60 min | inhibition, % at 10 µM | hit rate 0.18% among 70,000 | AID 624101; in the data active = inhibition above about 34%; inconclusive = no clear call, values can overlap the other calls; inactive = below about 11%;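 note: 0% = DMSO and 100% = no enzyme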
T cruzi growth-2 = Trypanosoma cruzi proliferation inhibition; shares compounds with T cruzi growth-1; inhibition, % at 8.35 µM; hit rate 72% among 5,600; T. cruzi beta-gal in NIH3T3, GalScreen luminescence, 90 h;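 active = mean replicate inhibition above about 95% and at least 55% of replicates individually reaching it, limit read from the data; inconclusive = only one of the two criteria is met; inactive = neither criterion is met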
T cruzi growth-3 = Trypanosoma cruzi proliferation inhibition. shares compounds with T cruzi growth-1. T. cruzi beta-gal in NIH3T3, GalScreen luminescence, 90 h. inhibition, % at 2.09 µM. hit rate 21% among 5,600. AID 651740;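 active = mean inhibition above about 95%, with at least 55% of replicates also reaching it, limit read from the data; inconclusive = meets just one of the two conditions; inactive = meets neither condition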;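 note: plate controls were neutral control median for no effect and positive control median for full effect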
NIH3T3 tox = cytotoxicity in mouse NIH/3T3 fibroblasts | shares compounds with T cruzi growth-1 | NIH/3T3 viability, CellTiter-Glo ATP luminescence, 90 h | cytotoxicity (signal decrease), % at 8.35 µM | hit rate 14% among 5,600 | AID 651742;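 active = mean signal decrease across replicates above about 35% based on untreated-well scatter, with enough replicates individually passing, limit read from the data; inconclusive = no rule stated though some were filed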;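 note: 0% = median of neutral control wells and 100% = median of positive control wells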
NIH3T3 tox 2 = kills mouse NIH/3T3 fibroblasts; shares compounds with T cruzi growth-1; NIH/3T3 viability, CellTiter-Glo ATP luminescence, 90 h; inhibition, % at 24.9 µM; hit rate 56% among 5,600;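 active = mean loss of cell viability signal at or above a set limit, and enough replicates individually reaching it; inconclusive = meets only the mean limit or only the replicate share; inactive = meets neither condition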;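 note: 0% = median of neutral control wells and 100% = median of positive control wells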
* marks the source's active call; other numbers are inactive results; ? = inconclusive; · = no result shown.

SMILES	T cruzi growth-1	KDM4C inh	IDH1 mut inh	T cruzi growth-2	T cruzi growth-3	NIH3T3 tox	NIH3T3 tox 2
C[C@H]1CN([C@@H](C)CO)C(=O)c2cc(C#Cc3cccc(F)c3)cnc2O[C@@H]1CN(C)C(=O)c1ccccc1F	109.9*	-1.0	-0.1	100.5*	27.8	-19.6	0.5
C[C@H]1CN([C@@H](C)CO)C(=O)c2cc(NC(=O)NC3CCCCC3)ccc2O[C@@H]1CN(C)Cc1ccccc1	3.4	2.1	0.4	·	·	·	·
CCCNC(=O)N[C@@H]1C=C[C@H](CC(=O)NCCc2ccccc2)O[C@H]1CO	-15.7	-0.3	-0.1	·	·	·	·
O=C(NC1CCCC1)[C@@H]1[C@@H](CO)[C@@H]2Cn3c(ccc(-c4ccccc4)c3=O)[C@@H]2N1CCc1ccccc1	75.0	4.5	·	·	·	·	·
CCCNC(=O)C[C@H]1CC[C@H]2[C@H](COc3ccc(NC(=O)c4ccc(OC)cc4)cc3C(=O)N2C)O1	56.9	-0.2	·	·	·	·	·
N#C[C@H]1[C@@H](c2ccc(/C=C/c3ccccc3)cc2)[C@@H](CO)N1C(=O)C1CCCC1	?	-0.6	·	95.3*	49.6	22.8	27.1*
Cc1ccc(S(=O)(=O)N(C)C[C@@H]2OCCCC[C@H](C)Oc3ccc(NS(=O)(=O)c4cccs4)cc3C(=O)N([C@@H](C)CO)C[C@@H]2C)cc1	122.3*	-2.0	·	98.4*	41.2	-10.7	-5.3
C[C@@H]1CN([C@H](C)CO)C(=O)c2cc(NS(=O)(=O)c3cccs3)ccc2O[C@@H](C)CCCCO[C@H]1CN(C)Cc1ccncc1	36.2	1.0	·	·	·	·	·
CN1c2ccc(Br)cc2[C@H]2[C@H](CCN2S(=O)(=O)c2cccc(F)c2)[C@@H]1CO	116.6*	0.6	·	102.8*	88.8	33.9	22.7
Cc1ccc(-c2ccc([C@H]3[C@H](CO)N4C(=O)CN(C(=O)c5ccccc5)C[C@@H]34)cc2)cc1	·	0.2	·	·	·	·	·
C[C@@H]1CCCCO[C@@H](CN(C)C(=O)Nc2ccc(C(F)(F)F)cc2)[C@H](C)CN([C@@H](C)CO)C(=O)c2cc(NC(=O)Cc3ccccc3)ccc2O1	121.8*	1.3	·	108.2*	92.6	26.3	43.2*
CC(C)(C)[S@](=O)N1Cc2cc(C(=O)NCc3ccncc3)nc(-c3cccc(-c4ccc(C#N)cc4)c3)c2[C@@H]1CCO	99.4*	-6.3	0.0	102.7*	57.1	18.0	?
CCC(Sc1nncn1C)C(=O)Nc1ccc(-c2nc3ccc(C)cc3s2)cc1 (configuration not stated)	·	·	0.3	·	·	·	·
COc1ccc(C#Cc2ccc([C@@H]3[C@@H](CO)N4CCCCN(S(=O)(=O)c5ccccc5)C[C@H]34)cc2)cc1	66.7	-1.6	·	·	·	·	·
OC[C@@H]1[C@H](c2ccc(-c3ccc(F)cc3)cc2)[C@@H]2CN(Cc3ccncc3)CCCCN12	97.8*	5.9	·	105.5*	45.2	36.9*	103.5*
OC[C@@H]1[C@@H](c2ccc(/C=C/c3ccccc3)cc2)[C@@H]2CN(Cc3cccnc3)CCCCN12	?	0.5	·	104.0*	80.3	45.9*	103.3*
Cc1ccc(S(=O)(=O)N(C)C[C@H]2Oc3cc(Br)ccc3S(=O)(=O)N([C@H](C)CO)C[C@@H]2C)cc1	110.1*	-0.7	1.8	107.0*	81.0	32.8	60.6*
CN(C)CCCNC(=O)C[C@@H]1C=C[C@@H](NS(=O)(=O)c2ccccc2)[C@@H](CO)O1	-45.8	-0.7	0.0	·	·	·	·
C[C@@H]1CCCCO[C@H](CN(C)C(=O)Nc2ccc(F)cc2)[C@@H](C)CN([C@@H](C)CO)C(=O)c2cc(NC(=O)Cc3ccccc3)ccc2O1	94.2	-0.4	2.9	·	·	·	·
COc1ccc(S(=O)(=O)N(C)C[C@H]2Oc3c(NC(=O)c4nc5ccccc5s4)cccc3C(=O)N([C@@H](C)CO)C[C@H]2C)cc1	15.6	-2.3	·	·	·	·	·
COc1ccccc1C#Cc1ccc2c(c1)O[C@H](CN(C)Cc1ccncc1)[C@H](C)CN([C@@H](C)CO)S2(=O)=O	130.2	1.9	3.6	·	·	·	·
CC(C)NC(=O)Nc1ccc2c(c1)CC(=O)N([C@H](C)CO)C[C@H](C)[C@@H](CN(C)C(=O)Nc1cccc3ccccc13)O2	5.9	0.1	0.2	·	·	·	·
C[C@@H]1CN([C@@H](C)CO)C(=O)c2cc(C3=CCCC3)cnc2O[C@@H]1CN(C)Cc1cccc(F)c1	?	0.0	0.3	110.0*	74.8	8.6	7.6
O=S(=O)(Cc1ccccc1)N1CCCCN2[C@H](CO)[C@@H](c3ccc(C#Cc4ccccc4)cc3)[C@H]2C1	56.7	1.8	·	·	·	·	·
CC(C)C#Cc1ccc([C@H]2[C@@H](CO)N(C(=O)c3ccccn3)[C@H]2C#N)cc1	97.3*	1.1	·	97.8*	79.5	15.0	15.9
SMILES	T cruzi growth-1	KDM4C inh	IDH1 mut inh	T cruzi growth-2	T cruzi growth-3	NIH3T3 tox	NIH3T3 tox 2
O=C(C1CC1)N1CCCCN2[C@H](CO)[C@@H](c3ccc(-c4cccc(F)c4)cc3)[C@@H]2C1	75.2	5.4	·	·	·	·	·
C[C@H]1CN([C@@H](C)CO)C(=O)c2cccc(NC(=O)NC3CCCCC3)c2O[C@H]1CN(C)S(=O)(=O)c1cn(C)cn1	-154.0	0.3	2.7	·	·	·	·
O=S(=O)(c1ccc(F)cc1)N1C[C@@H]2[C@H](c3ccccc31)[C@@H](CO)N2Cc1ccc2c(c1)OCO2	76.7	0.9	·	·	·	·	·
C[C@@H]1CN([C@@H](C)CO)C(=O)c2cccc(N(C)C)c2O[C@H]1CN(C)Cc1ccc(Cl)c(Cl)c1	56.1	-0.4	·	·	·	·	·
CNC[C@@H]1Oc2ncc(-c3cc4ccccc4o3)cc2C(=O)N([C@H](C)CO)C[C@@H]1C	·	0.0	2.2	·	·	·	·
C[C@H]1CN([C@@H](C)CO)S(=O)(=O)c2ccc(Br)cc2O[C@@H]1CN(C)C(=O)C1CCCCC1	102.6*	-1.9	·	31.5	-14.5	-12.2	41.7*
C[C@H](CO)N1C[C@H](C)[C@H](CN(C)C(=O)Nc2ccccc2)Oc2ncc(C#Cc3cccc(F)c3)cc2C1=O	35.3	-0.2	-1.5	·	·	·	·
Cc1cc(C(=O)Nc2ccc3c(c2)C(=O)N(C)[C@@H]2CC[C@H](CC(=O)NCc4ccc(-c5ccccc5)cc4)O[C@@H]2CO3)no1	102.8*	-2.9	·	?	?	78.4*	74.9*
CC(C)NC(=O)Nc1ccc2c(c1)C(=O)N([C@@H](C)CO)C[C@@H](C)[C@@H](CN(C)C(=O)NC1CCCCC1)O2	6.2	-0.9	0.2	·	·	·	·
Cc1cccc(S(=O)(=O)N2CCCCN3[C@H](CO)[C@@H](c4ccc(C#C[C@H](C)O)cc4)[C@H]3C2)c1	?	0.4	·	80.3	25.3	9.1	33.5*
COc1ccc(C#Cc2ccc3c(c2)O[C@@H](CN(C)C(=O)Nc2cccc(OC)c2)[C@@H](C)CN([C@@H](C)CO)S3(=O)=O)cc1	?	-7.2	·	105.1*	108.2*	36.7*	33.5*
